Assay results as given in ChEMBL document CHEMBL3870350, “Synthesis and application of β-carbolines as novel multi-functional anti-Alzheimer's disease agents” (Bioorg Med Chem Lett, 2017).

Experiments:
Cholinesterase [1] = target: T1, Cholinesterase (Homo sapiens, UniProt P06276); test: Inhibition of BuChE (unknown origin) by spectrophotometric analysis based Ellman's assay
[2] = Antioxidant activity assessed as ABTS free radical scavenging activity at 10 uM; format: functional
[3] = Antioxidant activity assessed as DPPH radical scavenging activity at 10 uM; format: functional
[4] = Antioxidant activity assessed as inhibition of peroxyl radical-induced oxidation at 10 uM by ORAC assay; format: functional; set-up: scale not given: the % may be the effect or the level left
[5] = target: Amyloid-beta precursor protein (Homo sapiens) (UniProt P05067); test: Inhibition of human amyloid-beta (1 to 42 residues) fibril at 1:1 protein to compound ratio after 2 hrs by ELISA; conditions: concentration not given here
Cholinesterase [6] = target: T1, Cholinesterase; test: Inhibition of BuChE (unknown origin) at 10 uM by spectrophotometric analysis based Ellman's assay
In short: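 Ellman colorimetric assay of BuChE activity, with each compound tested at a single 10 μM concentration. […] Activity is reported as percent inhibition.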

[7] = target: Amyloid-beta precursor protein (Homo sapiens) (UniProt P05067); test: Inhibition of human amyloid-beta (1 to 42 residues) oligomer at 1:1 protein to compound ratio after 2 hrs by ELISA; conditions: concentration not given here

T1 sequence (P06276 whole entry): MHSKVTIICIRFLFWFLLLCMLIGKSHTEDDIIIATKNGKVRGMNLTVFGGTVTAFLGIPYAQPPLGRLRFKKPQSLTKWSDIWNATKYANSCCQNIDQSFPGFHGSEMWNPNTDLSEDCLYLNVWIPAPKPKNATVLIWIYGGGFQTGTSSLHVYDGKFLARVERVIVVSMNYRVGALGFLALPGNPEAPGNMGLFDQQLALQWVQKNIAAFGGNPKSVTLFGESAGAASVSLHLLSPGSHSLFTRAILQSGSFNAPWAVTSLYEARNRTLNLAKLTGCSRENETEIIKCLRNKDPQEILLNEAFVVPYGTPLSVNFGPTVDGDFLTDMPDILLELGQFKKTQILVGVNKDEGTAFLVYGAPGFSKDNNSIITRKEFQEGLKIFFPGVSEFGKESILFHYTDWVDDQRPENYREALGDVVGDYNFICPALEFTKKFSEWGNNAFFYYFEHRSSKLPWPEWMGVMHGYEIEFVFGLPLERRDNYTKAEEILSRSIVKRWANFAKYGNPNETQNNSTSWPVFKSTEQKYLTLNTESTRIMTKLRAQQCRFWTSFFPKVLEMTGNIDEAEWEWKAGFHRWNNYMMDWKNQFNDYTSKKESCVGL
Chain of Amyloid-beta precursor protein (Homo sapiens) (P05067 whole entry, the tested form may be a part): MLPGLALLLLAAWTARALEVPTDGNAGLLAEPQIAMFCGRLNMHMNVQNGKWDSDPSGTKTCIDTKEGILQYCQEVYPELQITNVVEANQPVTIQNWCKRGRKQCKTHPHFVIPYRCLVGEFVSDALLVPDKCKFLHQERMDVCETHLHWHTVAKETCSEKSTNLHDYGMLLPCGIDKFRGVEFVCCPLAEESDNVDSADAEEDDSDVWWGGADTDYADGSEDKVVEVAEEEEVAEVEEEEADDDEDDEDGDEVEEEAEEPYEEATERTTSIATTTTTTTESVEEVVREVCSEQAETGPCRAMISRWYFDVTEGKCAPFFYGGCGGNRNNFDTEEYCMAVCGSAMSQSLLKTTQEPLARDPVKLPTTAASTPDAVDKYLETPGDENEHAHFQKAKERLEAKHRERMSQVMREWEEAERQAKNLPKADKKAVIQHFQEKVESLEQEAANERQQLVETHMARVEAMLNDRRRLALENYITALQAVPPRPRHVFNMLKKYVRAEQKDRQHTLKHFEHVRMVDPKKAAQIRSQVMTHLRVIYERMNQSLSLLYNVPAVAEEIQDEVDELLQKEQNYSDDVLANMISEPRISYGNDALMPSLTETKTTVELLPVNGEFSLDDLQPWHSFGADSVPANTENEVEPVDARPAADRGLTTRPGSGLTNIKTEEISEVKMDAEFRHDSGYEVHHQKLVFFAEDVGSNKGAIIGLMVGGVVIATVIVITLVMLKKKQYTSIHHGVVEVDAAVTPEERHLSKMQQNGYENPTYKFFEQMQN

SMILES | IC50 (Cholinesterase [1]) [µM] | Activity [2] [%] | Activity [3] [%] | Activity [4] [%] | inhibition [5] [%] | inhibition (Cholinesterase [6]) [%] | inhibition [7] [%]
COc1ccc2[nH]c3c(-c4ccc(F)cc4)nccc3c2c1 | > 10 | 15 | -13 | 41 | 12 | 34 | –
Cc1ccc2[nH]c3c(-c4ccccc4)nccc3c2c1 | 3.06 | 10 | 2 | 10 | -7 | 54 | 6
COc1ccc2[nH]c3c(-c4ccccc4)nccc3c2c1 | 4.48 | 16 | -6 | 35 | 19 | 64 | 58
c1ccc2c(-c3nccc4c3[nH]c3ccccc34)cccc2c1 | 0.22 | 14 | -6 | 0 | 39 | 95 | 58
Fc1ccc(-c2nccc3c2[nH]c2ccccc23)cc1 | 4.27 | 22 | -3 | 54 | 37 | 79 | 22
Cc1ccccc1-c1nccc2c1[nH]c1ccccc12 | > 10 | 15 | 0 | 58 | 17 | 7 | 45
COc1ccc2[nH]c3c(C(=O)c4ccc(F)cc4)nccc3c2c1 | > 10 | 5 | -4 | 5 | 6 | 1 | 82
COc1ccc2[nH]c3c(C(=O)c4ccc(C(F)(F)F)cc4)nccc3c2c1 | 1.42 | 3 | 2 | 5 | -5 | 46 | 84
O=C(c1ccc(C(F)(F)F)cc1)c1nccc2c1[nH]c1ccccc12 | 1.29 | 7 | -1 | -10 | 11 | 69 | –
Cc1ccc2[nH]c3c(-c4ccc(C(F)(F)F)cc4)nccc3c2c1 | – | – | – | – | 34 | – | 82
O=C(c1ccccc1)c1nccc2c1[nH]c1ccccc12 | > 10 | 6 | -3 | 6 | 20 | 11 | –
O=C1O[C@H]([C@@H](O)CO)C(O)=C1O | – | 28 | 15 | 15 | – | – | –
c1ccc2c(c1)[nH]c1c(C3CCCCC3)nccc12 | – | – | – | – | – | – | 30
COc1ccc2[nH]c3c(-c4ccc(C)cc4)nccc3c2c1 | > 10 | 13 | -12 | 28 | 10 | 32 | 63
c1ccc(-c2nccc3c2[nH]c2ccccc23)cc1 | > 10 | 12 | -7 | 10 | -4 | 46 | 79
Cc1c(C)c2c(c(C)c1O)CCC(C)(C(=O)O)O2 (stereo not given) | – | 26 | 23 | 90 | – | – | –
